We go through 3 molecules from ChEMBL document CHEMBL1938262, “A specific protein disorder catalyzer of HIV-1 Nef” (Bioorg Med Chem, 2011).

Activity calls are given as the source filed them. The rule behind the calls is not given here. Some results are limits rather than exact numbers.

A short description of data set [1]: Induction of HIV1 GST-Nef-mVenus proteolysis after 30 mins preincubation measured after 60 mins by cleavage enzyme-cytometric bead array method in presence of HIV1 protease. Also on record: species or system Human immunodeficiency virus 1. The gist of the method: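 CE-CBA: a GST-Nef-mVenus reporter is immobilized on anti-GST antibody beads and cleaved by HIV protease. Cleavage is followed as loss of bead fluorescence by flow cytometry. Values are normalized to the DMSO control (0% cleavage) and intrinsic bead fluorescence (100%). Relative EC50 is reported as mean ± SEM of three independent experiments.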

The nature of data set [2]: Cytotoxicity against african green monkey COS7 cells assessed as cell viability up to 40 uM after 70 hrs. It counts as cell-based, COS-7. Conditions: chlorocebus aethiops, read-out: Activity.
Data set [3] in a line: Inhibition of HIV1 Nef (56-206)/SH3 domain of GST-Hck expressed in Escherichia coli BL21 DE3 complex formation after 1 hr by high-mass MALDI TOF analysis. In short, it runs like this: (§1)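 Nef core (56–206) and Hck SH3 were expressed in E. coli BL21 DE3 as GST fusions, thrombin-cleaved and gel-filtered. Nef was preincubated 1 h at rt with compound from DMSO stocks (up to 5 mM stock), then SH3-Hck was added for 1 h at rt. Samples were cross-linked 1 h, mixed with sinapinic acid matrix and analysed by high-mass MALDI-TOF in triplicate. IC50 comes from % complex versus log concentration.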

Data set [4] is described as follows: Inhibition of HIV1 Nef (56-206)/SH3 domain of GST-Hck expressed in Escherichia coli BL21 DE3 complex formation at […] after 1 hr by high-mass MALDI TOF analysis. The gist of the method: as §1
For data set [5], the system named is Protein Nef (Human immunodeficiency virus type 1). Description: Decrease in aggregation temperature of HIV1 His-tagged Nef at 10 to 200 uM by thermal protein denaturation assay (reference value: 58.83 +/- 0.25 degC).
Data set [6] can be described thus: Solubility of the compound. It counts as physicochemical.

As usually defined, the IC50 is the concentration needed to halve the response being measured. As to `CC(C)(C)c1ccc(OCC(=O)Nc2cccc(C(=O)O)c2)cc1`, the EC50 in data set [1] was found to be 109 µM. Moreover, the viability at 70 h in data set [2] was 86.6%. In data set [3], this molecule came in with an IC50 greater than 50 µM. In addition, in data set [4], the inhibition entry is “Active”. The T in data set [5] is 50.3 °C.
Regarding `CC(C)(C)c1ccc(-c2ccc(OCC(=O)Nc3cccc(C(=O)O)c3)cc2)cc1`, in data set [1], the EC50 was 34.3 µM. For the same molecule, the solubility entry in data set [6] was “Insoluble”. Besides, the viability at 70 h in data set [2] was 73%. The molecule further displayed an IC50 in data set [3] of 15.9 µM. Moreover, in data set [4], the inhibition entry was “Active”.
Take `COC(=O)c1cccc(NC(=O)COc2ccc(-c3ccc(C(C)(C)C)cc3)cc2)c1`: the solubility result in data set [6] is “Insoluble”.
